This is an account of results in PMC5845419 (RMD Open, 2018).

One data set has as its system serum urate (sUA). In words: Serum urate. The format is in vivo, human. The following applies: 7 days, adults with gout. Summed up: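 Adults with gout, 7-day periods; second dose of twice-daily regimen given after evening meal ~10 hours after first. Serum sampled at preset intervals on baseline (day −1) and days 7–35; non-ULT subjects started colchicine ~day −7. Emax as maximum per cent sUA change from baseline; mixed-effects model (sequence, treatment fixed; subject random; baseline covariate) giving least-squares means.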

Data set [1] is classed as in vivo, human. Summed up:
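Adults with gout, open-label, randomised by incomplete block design; 7-day treatment periods, oral dosing ~30 min after standardised breakfast. Serial plasma samples on days 7–35 and timed total-catch urine (1-hour rising to 2- or 10-hour intervals) with scheduled water intake. Plasma by protein precipitation, urine diluted with water; LC-MS/MS. Mixed-effects model (treatment fixed, subject random); geometric means.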

Data set [2] is described as follows: Safety and tolerability, phase IIa study in adults with gout. The following applies: all dose combinations of verinurad (2.5–20 mg) and allopurinol 300 mg once daily. The format is in vivo, human.
For data set [3] the following is noted: single oral 10 mg dose, healthy volunteers; cited from earlier work.
The mark [4] stands for this setting: allopurinol 600 mg once daily vs 300 mg twice daily.
Setting [5] is: verinurad 2.5 mg + allopurinol 300 mg once daily.
The mark [6] stands for this setting: verinurad 20 mg + allopurinol 300 mg once daily.

SMILES strings stand for the structures. Entries after “also recorded” stand apart in the source; their conditions may differ. Where two headings read alike, the source gives them in different places.

In general, Tmax refers to the time from dosing to the highest level.

For `Oc1ncnc2[nH]ncc12` [allopurinol, reference compound], the results for the “least-squares mean Emax (maximum per cent decrease in sUA from baseline)” value with serum urate (sUA) (allopurinol 300 mg once daily alone), in the data set on serum urate (sUA) (allopurinol 300 mg twice daily alone) and in the data set on serum urate (sUA) (allopurinol 600 mg once daily alone) were 40%, 54% and 54%, respectively. The “least-squares geometric mean ratio (90% CI), allopurinol Cmax” value in data set [1] (setting [4]) was 204 (162 to 257). Also, the “change of allopurinol Ae0–24 and CLR0–24 by verinurad” value in data set [1] (verinurad at any dose (2.5–20 mg) + allopurinol 300 mg once daily) is given as “generally unchanged”.
With `O=c1[nH]c(=O)c2c[nH]nc2[nH]1` [oxypurinol], the “least-squares geometric mean ratio (90% CI), oxypurinol Cmax” value in data set [1] (setting [4]) is reported as 122 (103 to 146).
Regarding `CC(C)(Sc1ccncc1-c1ccc(C#N)c2ccccc12)C(=O)O` [verinurad], the “least-squares mean Emax (maximum per cent decrease in sUA from baseline)” value in the data set with serum urate (sUA) (setting [5]) was determined as 47%; with serum urate (sUA) (verinurad 5 mg + allopurinol 300 mg once daily), 59%; with serum urate (sUA) (verinurad 7.5 mg + allopurinol 300 mg once daily) it was 60%; with serum urate (sUA) (verinurad 10 mg + allopurinol 300 mg once daily) it was 67%; with serum urate (sUA) (verinurad 15 mg + allopurinol 300 mg once daily) it was 68%; in the data set on serum urate (sUA) (setting [6]) it was 74%. Also, the tolerability result is recorded as “generally well tolerated” in data set [2] and “well tolerated” in data set [2] (listed as Verinurad). Besides, the time of peak concentration (Tmax) in data set [1] (human, plasma, oral, median Tmax, range across verinurad doses 2.5–20 mg in combination with allopurinol 300 mg once daily) lay within 3 to 3.97 h. For the same compound, the entries for the “Ae0–24 (amount excreted in urine)” value in data set [1] (setting [5]) and in data set [1] (setting [6]) were 17.8 µg and 165 µg, respectively. In data set [1] (verinurad 2.5–20 mg + allopurinol 300 mg once daily), the “effect of verinurad on plasma PK of allopurinol” value was “no effect; also recorded: did not affect”. In addition, the “fraction of dose absorbed” value in data set [3] is recorded as ~ 64%. For the same compound, in data set [3], the “median time to maximum observed plasma concentration (Tmax)” value is 0.5 h. The terminal half-life in data set [3] is 15 h.
